Hits are enriched below; roughly 2% of the tested compounds scored in any of these assays.
TNF necrop inh: inhibitors of TNF-alpha induced necroptosis in Jurkat FADD-/- cells; 220,000 tested, 0.068% active; Jurkat FADD-/- TNF necroptosis rescue, ATP luminescence, 24 h; 0 = TNF only, 100 = no-TNF cells; activation (protection from cell death), % at 10 µM;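 active means activation, meaning protection from cell death, of at least 50% relative to plate controls; inactive means activation below 50%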;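 further: necroptosis triggered by 40 ng/mL TNF-alpha added together with compound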
Hep lipid drop: modulators of hepatic lipid droplet formation. AID 1656. AML12 mouse hepatocytes, oleate lipid droplets, BODIPY imaging. inhibition, % at 6.5 µM. 240,000 tested, 0.4% active;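 active means lipid droplet intensity inhibited by at least 50%, with more than 500 cells counted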
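material = mouse AML12 hepatocyte cell line, fixed after treatment | also added = 100 µM oleic acid challenge | doses = compound at 6.5 µM only | schedule = overnight exposure | technique = Image-based BODIPY and DAPI two-channel analysis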
Tb hexokinase: blocks Trypanosoma brucei hexokinase 1 activity. recombinant TbHK1, G6PDH-coupled NADH A340. 220,000 tested, 0.11% active. AID 1430. inhibition, % at 10 µM;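 active means inhibition of 50% or more in the single-dose primary screen; inactive means inhibition below 50%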
RBBP9 inhibitor: inhibitors of human serine hydrolase RBBP9; recombinant RBBP9, FP-Rh probe fluorescence polarization; 220,000 tested, 0.2% active; inhibition, % at 7.94 µM; O75884;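 active means inhibition above the campaign mean of all tested compounds plus 3 SD, cut at about 14% in these data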;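 further: plate controls were DMSO wells with RBBP9 for no effect and wells lacking RBBP9 protein for full effect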
Target sequence (O75884 whole entry, looked up): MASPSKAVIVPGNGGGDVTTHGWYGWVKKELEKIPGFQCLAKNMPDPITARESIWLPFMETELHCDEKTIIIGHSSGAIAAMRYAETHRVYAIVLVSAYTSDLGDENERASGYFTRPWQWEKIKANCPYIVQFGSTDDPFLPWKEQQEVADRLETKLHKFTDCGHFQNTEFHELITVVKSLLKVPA
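Test system: recombinant human RBBP9; Timing: 30 min then 45 min, 25 °C; Detection: fluorescence polarization; Control set: RBBP9 with DMSO as uninhibited control, no-protein wells as full inhibition; Compound dosing: one concentration, 7.94 µM nominal, 0.794% DMSO; Probe or stimulus: FP-Rh activity-based probe, 375 nM before mixing.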
PfM18AAP inh: blocks P. falciparum M18 aspartyl aminopeptidase. AID 1822. 290,000 tested, 1.2% active. inhibition, % at 7.35 µM. recombinant PfM18AAP, H-Glu-NHMec fluorogenic cleavage;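 active means inhibition above the campaign mean inhibition over all tested compounds plus 3 SD, cut at about 28% in these data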;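 further: 0% = plate median of test compound wells and 100% = 2 mM ZnCl2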
L929 necroptosis: L929 zVAD cell death inhibition. viability rescue, % at 10 µM. 220,000 tested, 0.38% active. L929 zVAD necroptosis rescue, ATP luminescence, 24 h; with zVAD 60 µM;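 active means activation, scaled between plate controls, above about 75%, limit read from the data; inactive means activation under that limit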;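 further: 0% = zVAD with DMSO and 100% = DMSO alone without zVAD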
Lipid drop inh: hepatic lipid droplet formation inhibition, confirmed | AML12 mouse hepatocytes, BODIPY lipid droplet imaging; droplets induced with 100 µM oleic acid | inhibition, % at 5.2 µM | AID 463183 | shares compounds with Hep lipid drop | 870 tested, 65% active;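 active means inhibition of lipid droplet metric at least 50%, with more than 300 cells in each of four replicates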;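 further: plate controls were DMSO with oleic acid for no effect and 5 µM Triacsin-C for full effect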
AML12 cytotox: counter-screen for cytotoxicity in AML12 mouse hepatocytes. shares compounds with Hep lipid drop. DAPI nuclear morphology cytotoxicity imaging; stronger effect = higher value; cells fed 100 µM oleate overnight. z-score at 5 µM. 870 tested, 3% active; in the data active means z-score above about 6.3;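 further: compound exposure lasted overnight at 37 °C before fixation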
AML12 tox conf: AML12 hepatocyte cytotoxicity, confirmed; shares compounds with Hep lipid drop; 530 tested, under 10 active; cytotoxicity, % at 50 µM; AID 463219; AML12 mouse hepatocyte viability, ATP luminescence; cells loaded with 100 µM oleic acid;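 active means cytotoxicity above 50% in each of four replicates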;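 further: compound exposure lasted overnight at 37 °C before the ATP read; 0% = DMSO-treated cells and 100% = wells with no cells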
Numbers without * were called inactive; · = no result shown.

SMILES	TNF necrop inh	Hep lipid drop	Tb hexokinase	RBBP9 inhibitor	PfM18AAP inh	L929 necroptosis	Lipid drop inh	AML12 cytotox	AML12 tox conf
COC(=O)c1ccc([N+](=O)[O-])cc1N1C(=O)C2C3CCC(C3)C2C1=O (stereo unspecified)	-0.4	-13.2	1.9	-9.6	2.6	0.6	·	·	·
CCOc1ccc(CCNC(=O)c2cc3sccc3n2CC)cc1OCC	-1.0	91.9*	-7.2	-12.8	-7.0	1.0	108.5*	-0.0532	8.4
Cc1cccc(NC(=O)CSc2nnc(C)c(=O)n2N)c1	1.4	55.9*	-0.1	4.5	1.3	3.1	46.2	0.0492	6.9
CSc1nc2ccccc2n1CC(=O)Nc1c(C)cccc1C	-1.7	54.7*	0.0	-5.1	6.3	·	50.1	0.0469	·
Cc1cc(C)c(C(=O)NC2CCCc3c2cnn3-c2cccc(C)c2C)o1 (stereo unspecified)	·	81.2*	·	·	3.7	·	105.4*	-0.218	7.4
CC(C)c1[nH]nc2c1C(Cc1ccccc1)C(C#N)=C(N)O2 (stereo unspecified)	-3.3	·	41.0	-3.5	9.0	0.3	·	·	·
CC1=C(C(=O)OCC2CCCO2)C(c2ccccc2Cl)NC(=O)N1 (stereo unspecified)	2.7	7.3	4.9	0.5	1.1	0.3	·	·	·
CCOC(=O)c1c(C)[nH]c(/C(C)=N/O)c1C	-1.1	·	5.1	-4.8	6.5	6.6	·	·	·
CCOc1ccc(CCNC(=O)c2nnc(Cc3ccc(F)cc3)o2)cc1OCC	1.7	101.6*	0.5	4.5	3.1	·	106.0*	-0.348	10.1
Cc1ccc(C)c(NC(=O)Cn2cc(C(=O)C3CC3)c3ccccc32)c1	·	75.2*	·	·	4.4	·	93.7*	-0.527	18.9
Cc1ccc(OCCn2c(=O)n(C)c3ccccc32)cc1	1.0	-11.2	-3.3	-7.5	-6.3	3.1	·	·	·
COc1ccccc1Nc1ccc(NC(=O)c2cccc([N+](=O)[O-])c2C)cc1	·	97.1*	·	·	1.9	·	99.1*	1.66	9.6
COc1ccccc1N=Nc1c(C)[nH]n(-c2ccccc2)c1=O	·	56.3*	·	·	0.2	·	3.8	0.0293	·
CC(=O)c1c(C)[nH]c(C(=O)Nc2nc(-c3ccc(-c4ccccc4)cc3)cs2)c1C	-4.4	95.0*	-13.0	-13.2	-0.3	0.3	-2.2	-0.391	·
O=c1c(C/C=C/c2ccccc2)c(O)ccn1CCc1c[nH]c2ccccc12	1.3	60.1*	1.8	-0.5	8.9	-0.1	105.5*	-0.194	13.1
CCn1c(=O)c2cc(C(=O)NCCC(C)C)sc2c2ccccc21	·	54.0*	·	·	-1.3	·	91.6*	-0.4	-1.9
COc1cc(/C=C2/SC(=S)N(CC(=O)Nc3nc4ccccc4s3)C2=O)cc(OC)c1OC	-3.8	·	4.1	-3.9	20.2	0.4	·	·	·
CCOc1ccc(CCNC(=O)CN2C(=O)NC3(CCCC3)C2=O)cc1OCC	·	83.4*	·	·	-2.4	·	109.0*	0.32	11.2
CCOc1ccc(CCNC(=O)Cn2nc(C)c3c(C)n(-c4ccccc4)nc3c2=O)cc1OCC	·	90.6*	·	·	-3.9	·	93.3*	-0.624	8.1
CCCCCC(=O)Nc1cccc(C2=NOC3(C2)C[C@@H](C(N)=O)N(C(=O)C2(C)CC2)C3)c1 (stereo partly specified)	4.6	7.4	-5.7	·	·	0.3	·	·	·
NC(=O)N/N=C/c1cn(-c2ccccc2)nc1-c1cccs1	-6.2	5.3	-0.1	-0.7	-4.9	14.0	·	·	·
O=C(Cn1cnc(S(=O)(=O)N2CCCC2)c1)Nc1cccc(F)c1	·	15.4	·	·	-4.4	·	·	·	·
O=C(NC1CCCc2c1cnn2-c1ccccc1F)c1ccccn1 (stereo unspecified)	·	71.3*	·	·	2.7	·	88.5*	1.49	6.6
CCC(C)c1ccc(S(=O)(=O)N2CCN(c3ccccn3)CC2)cc1 (stereo unspecified)	·	-0.3	·	·	2.7	·	·	·	·
CCn1cc(-c2nnnn2-c2ccc(Cl)cc2)c(=O)c2ccccc21	-1.9	·	-4.2	-9.0	9.7	0.0	·	·	·
SMILES	TNF necrop inh	Hep lipid drop	Tb hexokinase	RBBP9 inhibitor	PfM18AAP inh	L929 necroptosis	Lipid drop inh	AML12 cytotox	AML12 tox conf
CCCSC1=C(C#N)C(c2cccs2)C(C(=O)Nc2ccccc2)=C(C)N1 (stereo unspecified)	-1.6	54.1*	-5.4	-11.0	3.3	0.0	92.5*	-0.173	-2.5
Oc1ccc(/C=N/N2CCN(C3c4ccccc4-c4ccccc43)CC2)cc1	-0.5	21.2	5.8	-0.2	1.4	0.0	·	·	·
O=C(CCn1c(=O)sc2ccccc21)NC1CCCCC1	·	-1.3	·	·	-1.5	·	·	·	·
COc1cc2cc[n+](Cc3ccc([N+](=O)[O-])cc3)cc2cc1OC	·	7.4	·	·	-8.3	·	·	·	·
COc1ccc(C2OC(=O)Cc3cc(OC)c(OC)cc32)cc1 (stereo unspecified)	0.7	4.3	-5.4	2.4	-4.2	0.8	·	·	·
CCOc1ccc(C(=O)NCC(=O)NC(C)CCc2ccccc2)cc1OCC (stereo unspecified)	·	75.3*	·	·	4.9	·	106.0*	1.08	16.0
COc1ccc(N=C2C(=Nc3ccc(OC)cc3)N(c3ccc(N(C)C)cc3)C(=S)N2c2ccc(OC)cc2)cc1	-11.9	65.3*	-18.7	-11.2	-8.8	22.8	15.2	1.84	·
N#C/C(=C\c1ccc(-c2ccccc2[N+](=O)[O-])o1)C(=O)Nc1nc(-c2cccs2)cs1	0.2	72.1*	-7.6	7.7	4.2	2.1	101.2*	-0.469	0.6
CC1=C(C(=O)OCC2CCCO2)C(c2ccc(Cl)c(Cl)c2)NC(=O)N1 (stereo unspecified)	0.9	57.1*	-1.7	-7.6	-1.9	2.3	35.2	-0.645	·
COc1ccccc1NC(=O)CCc1nnc2ccc(NCc3ccco3)nn12	·	-1.7	·	·	16.6	·	·	·	·
Cc1ccccc1C(=O)NC1CCN(CC(=O)NC2CCCCC2)CC1	·	-0.3	·	·	-2.5	·	·	·	·
O=c1c(Cc2ccccc2)c(O)ccn1CCc1cnc[nH]1	-0.1	4.6	-2.4	0.2	6.7	-0.6	·	·	·
COc1ccc(C(=S)N2CCOCC2)cc1OC(=O)c1ccc([N+](=O)[O-])cc1[N+](=O)[O-]	·	1.8	·	·	7.5	·	·	·	·
CN(CC(=O)Nc1cccc(S(=O)(=O)N(C)C)c1)Cc1ccccc1	·	0.4	·	·	-5.0	·	·	·	·

Source: PubChem BioAssay
